{"source": "ChEMBL document CHEMBL4837188", "about": "“Identification of Novel Tricyclic Benzo[1,3]oxazinyloxazolidinones as Potent Antibacterial Agents with Excellent Pharmacokinetic Profiles against Drug-Resistant Pathogens” (J Med Chem, 2021)", "key": {"[1]": {"assay": "Metabolic stability in CD-1 mouse liver microsomes incubated for 30 mins by LC-MS analysis", "type": "ADME, Microsome", "settings": "CD-1, mouse, liver microsomes, read-out: Stabilty", "method_in_brief": "(§1)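 Microsomes from male CD-1 mouse or pooled human, 1 mg/mL protein in 0.05 M phosphate buffer pH 7.4. Compound at final 0.1 μM with DMSO cosolvent. Incubated at 37 °C with 1 mM NADPH, or with buffer in place of NADPH. Sampled at 0 and 30 min and quenched with acetonitrile. LC−MS measurement; substrate remaining at 30 min normalized to time zero.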"}, "[2]": {"target": "T1, Amine oxidase [flavin-containing] A (Homo sapiens, UniProt P21397)", "T1 sequence (P21397 whole entry)": "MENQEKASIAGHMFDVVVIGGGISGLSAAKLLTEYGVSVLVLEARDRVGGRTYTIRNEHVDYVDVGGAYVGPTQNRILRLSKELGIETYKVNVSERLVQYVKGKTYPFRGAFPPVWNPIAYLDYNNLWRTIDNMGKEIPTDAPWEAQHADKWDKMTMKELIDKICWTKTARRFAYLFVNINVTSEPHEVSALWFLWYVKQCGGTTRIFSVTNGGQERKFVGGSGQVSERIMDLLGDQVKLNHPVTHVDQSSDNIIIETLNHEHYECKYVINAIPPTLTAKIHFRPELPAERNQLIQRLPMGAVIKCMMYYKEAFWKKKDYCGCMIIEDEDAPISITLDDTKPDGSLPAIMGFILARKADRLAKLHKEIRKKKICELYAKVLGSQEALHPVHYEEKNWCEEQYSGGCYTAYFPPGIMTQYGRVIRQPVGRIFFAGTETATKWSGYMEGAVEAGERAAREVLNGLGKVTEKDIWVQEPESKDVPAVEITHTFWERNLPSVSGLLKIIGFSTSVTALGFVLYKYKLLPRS", "assay": "Inhibition of MAO-A (unknown origin) using kynuramine as substrate preincubated for 5 mins with substrate followed by enzyme addition and measured after 15 mins by LC-MS/MS analysis", "method_in_brief": "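Recombinant MAO-A (0.01 mg/mL working solution) or MAO-B (0.04 mg/mL working solution) in phosphate buffer. Kynuramine 40 μM working solution. Compound or DMSO preincubated with substrate for 5 min at 37 °C; enzyme then added and incubated 15 min at 37 °C. Reaction quenched. Product 4-hydroxyquinoline (printed as 4-hydroxyquinolinol) measured by LC−MS/MS. Six concentrations in 4-fold dilutions; IC50 from % inhibition versus vehicle.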"}, "[3]": {"assay": "MRT (0 to infinity) in BALB/c mouse at 1 mg/kg, iv measured upto 24 hrs by LC-MS/MS analysis", "type": "ADME, organism-based", "settings": "in vivo", "method_in_brief": "(§2)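 Female BALB/c mice, 16−21 g, three per route. Oral dosing at 10 mg/kg as a 5 mg/mL suspension in 0.5% carboxymethyl cellulose. IV dosing at 1 mg/kg as a 1 mg/mL solution in 10% DMSO/50% PEG400/40% water. Blood sampled 15 min to 24 h after oral dosing and 5 min to 24 h after iv. LC/MS/MS quantification in ESI positive mode. Noncompartmental analysis; F = (AUCpo×dose_iv)/(AUCiv×dose_po)×100%.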"}, "Staphylococcus aureus [4]": {"tested_on": "Staphylococcus aureus", "assay": "Antibacterial activity against Staphylococcus aureus ATCC 29213 assessed as inhibition of bacterial growth incubated for 18 hrs by broth microdilution method", "type": "functional", "method_in_brief": "(§3)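 Broth microdilution in 96-well plates. Media: cation-adjusted Mueller−Hinton broth for S. aureus, brain heart infusion for VRE, Mueller−Hinton broth for the other strains. Incubated at 37 °C for 18 h, then A600 read. Percent growth inhibition calculated against 1% DMSO vehicle.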"}, "Enterococcus faecalis [5]": {"tested_on": "Enterococcus faecalis", "assay": "Antibacterial activity against Enterococcus faecalis ATCC 29212 assessed as bacterial growth inhibition after 18 hrs by broth microdilution method", "type": "functional", "method_in_brief": "as §3"}, "[6]": {"tested_on": "Staphylococcus epidermidis", "assay": "Antibacterial activity against methicillin resistant Staphylococcus epidermidis assessed as bacterial growth inhibition after 18 hrs by broth microdilution method", "type": "functional"}, "[7]": {"assay": "Apparent volume of distribution in BALB/c mouse at 1 mg/kg, iv measured upto 24 hrs by LC-MS/MS analysis", "type": "ADME, organism-based", "settings": "in vivo, read-out: Vz", "method_in_brief": "as §2"}, "Escherichia coli": {"tested_on": "Escherichia coli", "assay": "Antibacterial activity against Escherichia coli 25922 assessed as inhibition of bacterial growth incubated for 18 hrs by broth microdilution method", "type": "functional", "settings": "ATCC 25922", "method_in_brief": "as §3"}, "Enterococcus faecium [8]": {"tested_on": "Enterococcus faecium", "assay": "Antibacterial activity against linezolid resistant Enterococcus faecium 13549 assessed as bacterial growth inhibition after 18 hrs by broth microdilution method", "type": "functional"}, "[9]": {"assay": "Elimination half life in BALB/c mouse at 10 mg/kg, po measured upto 24 hrs by LC-MS/MS analysis", "type": "ADME, organism-based", "settings": "in vivo, read-out: beta t1/2 (converted)", "method_in_brief": "as §2"}, "[10]": {"assay": "Metabolic stability in CD-1 mouse liver microsomes assessed as substrate remaining in presence of NADPH incubated for 30 mins by LC-MS analysis", "type": "ADME, Microsome", "settings": "read-out: Stabilty", "method_in_brief": "as §1"}, "[11]": {"assay": "AUC (0 to infinity) in BALB/c mouse at 10 mg/kg, po measured upto 24 hrs by LC-MS/MS analysis", "type": "ADME, organism-based", "set-up": "route oral, dose 10 mg/kg, time <=24", "settings": "in vivo", "method_in_brief": "as §2"}, "Enterococcus faecalis [12]": {"tested_on": "Enterococcus faecalis", "assay": "Antibacterial activity against linezolid resistant Enterococcus faecalis assessed as bacterial growth inhibition after 18 hrs by broth microdilution method", "type": "functional"}, "Enterococcus": {"tested_on": "Enterococcus", "assay": "Antibacterial activity against vancomycin resistant Enterococcus assessed as bacterial growth inhibition after 18 hrs by broth microdilution method", "type": "functional"}, "[13]": {"assay": "Metabolic stability in pooled human liver microsomes incubated for 30 mins by LC-MS analysis", "type": "ADME, Microsome", "settings": "read-out: Stabilty", "method_in_brief": "as §1"}, "[14]": {"assay": "Elimination half life in BALB/c mouse at 1 mg/kg, iv measured upto 24 hrs by LC-MS/MS analysis", "type": "ADME, organism-based", "settings": "in vivo, read-out: beta t1/2 (converted)", "method_in_brief": "as §2"}, "[15]": {"assay": "Cmax in BALB/c mouse at 10 mg/kg, po measured upto 24 hrs by LC-MS/MS analysis", "type": "ADME, organism-based", "set-up": "route oral, dose 10 mg/kg, time <=24", "settings": "in vivo", "method_in_brief": "as §2"}, "Staphylococcus aureus [16]": {"tested_on": "Staphylococcus aureus", "assay": "Antibacterial activity against vancomycin intermediate Staphylococcus aureus assessed as bacterial growth inhibition after 18 hrs by broth microdilution method", "type": "functional"}, "[17]": {"assay": "MRT (0 to infinity) in BALB/c mouse at 10 mg/kg, po measured upto 24 hrs by LC-MS/MS analysis", "type": "ADME, organism-based", "settings": "in vivo", "method_in_brief": "as §2"}, "[18]": {"assay": "Tmax in BALB/c mouse at 10 mg/kg, po measured upto 24 hrs by LC-MS/MS analysis", "type": "ADME, organism-based", "settings": "in vivo", "method_in_brief": "as §2"}, "Staphylococcus capitis": {"tested_on": "Staphylococcus capitis", "assay": "Antibacterial activity against linezolid resistant Staphylococcus capitis assessed as bacterial growth inhibition after 18 hrs by broth microdilution method", "type": "functional"}, "[19]": {"tested_on": "Mycobacterium tuberculosis", "assay": "Antitubercular activity against Mycobacterium tuberculosis H37Rv assessed as inhibition of bacterial growth incubated for 7 days by MABA", "type": "functional", "settings": "Mycobacterium tuberculosis, H37Rv, 168 h, time 7 day; read-out: MIC", "method_in_brief": "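Microplate alamar blue assay. H37Rv or clinical isolates were grown to late log phase in 7H9 broth with glycerol, Tween 80 and ADC, then 2 × 10⁵ CFU added to two-fold dilutions. Final range 32–0.5 μg/mL, lowered to 2–0.016 μg/mL for active compounds. 37 °C, 7 days, then alamar blue 16 h. Fluorescence 530/590 nm. MIC is the lowest concentration giving ≥90% reduction; INH and RFP were controls.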"}, "Bacillus subtilis": {"tested_on": "Bacillus subtilis", "assay": "Antibacterial activity against Bacillus subtilis 168 assessed as inhibition of bacterial growth incubated for 18 hrs by broth microdilution method", "type": "functional", "method_in_brief": "as §3"}, "Enterococcus faecium [20]": {"tested_on": "Enterococcus faecium", "assay": "Antibacterial activity against Enterococcus faecium ATCC 49624 assessed as bacterial growth inhibition after 18 hrs by broth microdilution method", "type": "functional", "method_in_brief": "as §3"}}, "data": [{"molecule": "CC(=O)NC[C@@H]1OC(=O)N2Cc3cc(-c4ccc(C#N)nc4)c(F)cc3O[C@@H]12", "values": [{"measurement": "remaining at 0.5 h", "setting": "[1]", "result": 108, "unit": "%"}, {"measurement": "IC50", "setting": "[2]", "result": "> 50", "unit": "µM"}, {"measurement": "MRT inf", "setting": "[3]", "result": 4.71, "unit": "h"}, {"measurement": "MIC", "setting": "Staphylococcus aureus [4]", "result": 0.125, "unit": "µg/mL"}, {"measurement": "MIC", "setting": "Enterococcus faecalis [5]", "result": 0.5, "unit": "µg/mL"}, {"measurement": "MIC", "setting": "[6]", "result": 1, "unit": "µg/mL"}, {"measurement": "Vd", "setting": "[7]", "result": 0.762, "unit": "L/kg"}, {"measurement": "MIC", "setting": "Escherichia coli", "result": "> 64", "unit": "µg/mL"}, {"measurement": "MIC", "setting": "Enterococcus faecium [8]", "result": 2, "unit": "µg/mL"}, {"measurement": "half-life", "setting": "[9]", "result": 3.76, "unit": "h"}, {"measurement": "remaining at 0.5 h", "setting": "[10]", "result": 95.5, "unit": "%"}, {"measurement": "AUC(0-inf)", "setting": "[11]", "result": 78700, "unit": "ng·h/mL"}, {"measurement": "MIC", "setting": "Enterococcus faecalis [12]", "result": 1, "unit": "µg/mL"}, {"measurement": "MIC", "setting": "Enterococcus", "result": 0.25, "unit": "µg/mL"}, {"measurement": "remaining at 0.5 h", "setting": "[13]", "result": 106, "unit": "%"}, {"measurement": "half-life", "setting": "[14]", "result": 4.08, "unit": "h"}, {"measurement": "Cmax", "setting": "[15]", "result": 10300, "unit": "ng/mL"}, {"measurement": "MIC", "setting": "Staphylococcus aureus [16]", "result": 0.25, "unit": "µg/mL"}, {"measurement": "MRT inf", "setting": "[17]", "result": 5.86, "unit": "h"}, {"measurement": "Tmax", "setting": "[18]", "result": 1.33, "unit": "h"}, {"measurement": "MIC", "setting": "Staphylococcus capitis", "result": 2, "unit": "µg/mL"}, {"measurement": "MIC", "setting": "[19]", "result": 0.4, "unit": "µg/mL"}, {"measurement": "MIC", "setting": "Bacillus subtilis", "result": 0.125, "unit": "µg/mL"}, {"measurement": "MIC", "setting": "Enterococcus faecium [20]", "result": 1, "unit": "µg/mL"}]}]}
